Here are results for 19 compounds from ChEMBL document CHEMBL1817584, “Synthesis of novel fluconazoliums and their evaluation for antibacterial and antifungal activities” (2011).

Holding throughout (type): functional
In one assay the test system is Aspergillus fumigatus. Description: Antifungal activity against Aspergillus fumigatus ATCC 96918 after 24 hrs by twofold serial dilution method. Particulars: ATCC 96918, 24 h. An outline of the steps:
(§1)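 A fungal spore suspension was made in sterile distilled water from a 1-day-old culture grown on Sabouraud agar, then tested against serial dilutions of compounds (DMSO stocks) to determine MIC.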

A further assay concerns Candida albicans. Description: Antifungal activity against Candida albicans ATCC 76615 after 24 hrs by twofold serial dilution method. To be noted: ATCC 76615, 24 h. The procedure, abridged: as §1
For a further assay, the system named is Bacillus. Description: Antibacterial activity against Bacillus proteus ATCC 13315 after 24 hrs by twofold serial dilution method. Particulars: ATCC 13315, 24 h. An outline of the steps:
(§2)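 Each bacterial suspension was adjusted with sterile saline to 1 × 10⁵ CFU. Compounds were first dissolved in DMSO as stock solutions, then diluted in Mueller–Hinton broth in twofold steps (8, 4, 2, 1, 0.5, 0.25). Dilutions were inoculated and incubated at 37 °C for 24 h, and MIC was read. DMSO plus inoculum without drug served as a solvent control.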

Another assay relates to Pseudomonas aeruginosa. Description: Antibacterial activity against Pseudomonas aeruginosa ATCC 27853 after 24 hrs by twofold serial dilution method. Particulars: ATCC 27853, 24 h. The procedure, abridged:
as §2

A further assay relates to Bacillus subtilis. Description: Antibacterial activity against Bacillus subtilis ATCC 21216 after 24 hrs by twofold serial dilution method. Particulars: ATCC 21216, 24 h. An outline of the steps: as §2
Assay [1] has as its system Staphylococcus aureus. Description: Antibacterial activity against Staphylococcus aureus ATCC 6538 after 24 hrs by twofold serial dilution method. To be noted: ATCC 6538, 24 h. The procedure, abridged: as §2
The next assay deals with Escherichia coli. Description: Antibacterial activity against Escherichia coli ATCC 8099 after 24 hrs by twofold serial dilution method. Particulars: ATCC 8099, 24 h. The procedure, abridged: as §2
Assay [2] has as its system Staphylococcus aureus. Description: Antibacterial activity against methicillin-resistant Staphylococcus aureus N315 after 24 hrs by twofold serial dilution method. To be noted: N315, 24 h. An outline of the steps:
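Compounds were dissolved in DMSO as stock, then diluted twofold in Mueller–Hinton broth. Chloromycin and norfloxacin were run as reference drugs. The inoculum was adjusted in sterile saline to 1 × 10⁵ CFU, and a DMSO-plus-inoculum well served as solvent control. Plates were incubated at 37 °C for 24 h and read as MIC.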

The MIC is the smallest concentration in the dilution series that meets the test's criterion for growth inhibition.

In brackets after ≈: the same amount, converted by molar mass. Some results are limits rather than exact numbers.

Regarding `BrCCOc1ccc2ccccc2c1`, the MIC is above 256 µg/mL in the assay on Aspergillus fumigatus; above 256 µg/mL against Candida albicans; above 256 µg/mL in the assay on Bacillus; above 256 µg/mL in the assay with Pseudomonas aeruginosa; above 256 µg/mL against Bacillus subtilis; 256 µg/mL (≈ 1020 µM) in the assay on Staphylococcus aureus [1]. Further, the figures for the minimum inhibitory concentration (MIC) against Escherichia coli and against Staphylococcus aureus [2] were 256 µg/mL (≈ 1020 µM) and above 256 µg/mL, respectively.

On to `OC(Cn1c[n+](Cc2ccc(Cl)cc2)cn1)(Cn1c[n+](Cc2ccc(Cl)cc2)cn1)c1ccc(F)cc1F.[Cl-].[Cl-]`, for which the MIC against Aspergillus fumigatus turned out to be 64 µg/mL; in the assay on Candida albicans, 256 µg/mL; with Bacillus it was 256 µg/mL; in the assay on Pseudomonas aeruginosa it was 16 µg/mL; against Bacillus subtilis, 256 µg/mL; with Staphylococcus aureus [1] it was 64 µg/mL. For the same compound, the MIC against Escherichia coli was 256 µg/mL; in the assay with Staphylococcus aureus [2] it was above 256 µg/mL.

Regarding `OC(Cn1c[n+](Cc2ccccc2)cn1)(Cn1c[n+](Cc2ccccc2)cn1)c1ccc(F)cc1F.[Br-].[Br-]`, the MIC with Aspergillus fumigatus was 128 µg/mL; against Candida albicans, 256 µg/mL; in the assay on Bacillus, 128 µg/mL; against Pseudomonas aeruginosa, 128 µg/mL; in the assay on Bacillus subtilis, 256 µg/mL; with Staphylococcus aureus [1], 256 µg/mL. Besides, the MIC with Escherichia coli turned out to be 256 µg/mL; in the assay with Staphylococcus aureus [2] it was 128 µg/mL.

For `O=C1c2cccc3c(Br)ccc(c23)C(=O)N1CCCCCCn1cncn1`, the MIC in the assay with Aspergillus fumigatus, with Candida albicans, with Bacillus, in the assay on Pseudomonas aeruginosa, with Bacillus subtilis and with Staphylococcus aureus [1] was above 256 µg/mL each time. The minimum inhibitory concentration (MIC) against Escherichia coli and in the assay with Staphylococcus aureus [2] was above 256 µg/mL each time.

For the compound `OC(Cn1c[n+](Cc2ccccc2Cl)cn1)(Cn1c[n+](Cc2ccccc2Cl)cn1)c1ccc(F)cc1F.[Cl-].[Cl-]`, the minimum inhibitory concentration (MIC) in the assay with Aspergillus fumigatus was 32 µg/mL; with Candida albicans it was 128 µg/mL; in the assay with Bacillus it was 8 µg/mL; with Pseudomonas aeruginosa it was above 256 µg/mL; with Bacillus subtilis, 256 µg/mL; against Staphylococcus aureus [1], 32 µg/mL. Further, the figures for the minimum inhibitory concentration (MIC) in the assay with Escherichia coli and in the assay on Staphylococcus aureus [2] were 128 µg/mL and 256 µg/mL, respectively.

With `CCn1cc(C(=O)O)c(=O)c2cc(F)c(N3CCNCC3)cc21` [NORFLOXACIN], the minimum inhibitory concentration (MIC) against Bacillus is 1 µg/mL (≈ 3.13 µM); in the assay with Pseudomonas aeruginosa, 2 µg/mL (≈ 6.26 µM); against Bacillus subtilis, 1 µg/mL (≈ 3.13 µM); against Staphylococcus aureus [1], 8 µg/mL (≈ 25.1 µM); with Escherichia coli, 0.5 µg/mL (≈ 1.57 µM); against Staphylococcus aureus [2] it was 1 µg/mL (≈ 3.13 µM).

Consider `O=C1c2cccc3c(Br)ccc(c23)C(=O)N1CCCCCCn1c[n+](Cc2ccc(F)cc2F)cn1.[Br-]`, for which the MIC in the assay with Aspergillus fumigatus was 64 µg/mL; with Candida albicans it was 64 µg/mL; against Bacillus, 16 µg/mL; in the assay on Pseudomonas aeruginosa, 8 µg/mL; against Bacillus subtilis it was 128 µg/mL; against Staphylococcus aureus [1] it was 16 µg/mL. The MIC against Escherichia coli came out at 32 µg/mL; in the assay on Staphylococcus aureus [2], 64 µg/mL.

`CCCCCCCC[n+]1cnn(Cc2ccc(F)cc2F)c1.[Br-]`: the minimal inhibitory concentration (MIC) stood at 32 µg/mL in the assay on Aspergillus fumigatus; 32 µg/mL in the assay with Candida albicans; 8 µg/mL in the assay with Bacillus; 16 µg/mL in the assay with Pseudomonas aeruginosa; 64 µg/mL against Bacillus subtilis; 8 µg/mL with Staphylococcus aureus [1]. Also, the MIC in the assay on Escherichia coli and in the assay on Staphylococcus aureus [2] was 16 µg/mL throughout.

Take `OC(Cn1c[n+](Cc2ccc(F)cc2F)cn1)(Cn1c[n+](Cc2ccc(F)cc2F)cn1)c1ccc(F)cc1F.[Br-].[Br-]`: the minimum inhibitory concentration (MIC) was above 256 µg/mL in the assay on Aspergillus fumigatus; 128 µg/mL against Candida albicans; 128 µg/mL in the assay with Bacillus; above 256 µg/mL against Pseudomonas aeruginosa; 256 µg/mL against Bacillus subtilis; 64 µg/mL with Staphylococcus aureus [1]. For the same compound, the MIC in the assay with Escherichia coli stood at 64 µg/mL; against Staphylococcus aureus [2], 256 µg/mL.

On to `OC(Cn1cncn1)(Cn1cncn1)c1ccc(F)cc1F` [FLUCONAZOLE], for which the minimum inhibitory concentration (MIC) is 256 µg/mL (≈ 836 µM) with Aspergillus fumigatus and 0.5 µg/mL (≈ 1.63 µM) against Candida albicans.

As to `O=[N+]([O-])c1ccc(C[n+]2cnn(CC(O)(Cn3c[n+](Cc4ccc([N+](=O)[O-])cc4)cn3)c3ccc(F)cc3F)c2)cc1.[Br-].[Br-]`, the MIC against Aspergillus fumigatus came out at 128 µg/mL; in the assay with Candida albicans, 128 µg/mL; in the assay with Bacillus, 128 µg/mL; against Pseudomonas aeruginosa it was 128 µg/mL; in the assay with Bacillus subtilis, 128 µg/mL; with Staphylococcus aureus [1] it was 64 µg/mL. Moreover, the MIC amounted to 64 µg/mL against Escherichia coli and 256 µg/mL in the assay on Staphylococcus aureus [2].

Turning to `OC(Cn1c[n+](Cc2ccc(Cl)cc2Cl)cn1)(Cn1c[n+](Cc2ccc(Cl)cc2Cl)cn1)c1ccc(F)cc1F.[I-].[I-]`, the minimal inhibitory concentration (MIC) came out at 32 µg/mL in the assay on Aspergillus fumigatus; 64 µg/mL in the assay on Candida albicans; 4 µg/mL against Bacillus; 32 µg/mL in the assay with Pseudomonas aeruginosa; 64 µg/mL against Bacillus subtilis; 16 µg/mL in the assay with Staphylococcus aureus [1]. Besides, the MIC against Escherichia coli was 4 µg/mL; in the assay with Staphylococcus aureus [2] it was 64 µg/mL.

As for `CCCCCCCCCCCCCCCC[n+]1cnn(CC(O)(Cn2c[n+](CCCCCCCCCCCCCCCC)cn2)c2ccc(F)cc2F)c1.[Br-].[Br-]`, the MIC against Aspergillus fumigatus was above 256 µg/mL; in the assay on Candida albicans, 4 µg/mL; with Bacillus it was 256 µg/mL; in the assay on Pseudomonas aeruginosa, 128 µg/mL; against Bacillus subtilis, 128 µg/mL; in the assay on Staphylococcus aureus [1], 8 µg/mL. For the same compound, the values for the MIC against Escherichia coli and against Staphylococcus aureus [2] were 8 µg/mL and 128 µg/mL, respectively.

For `OC(Cn1c[n+](Cc2ccc(Cl)c(Cl)c2)cn1)(Cn1c[n+](Cc2ccc(Cl)c(Cl)c2)cn1)c1ccc(F)cc1F.[Cl-].[Cl-]`, the minimum inhibitory concentration (MIC) came to 128 µg/mL against Aspergillus fumigatus; 4 µg/mL in the assay on Candida albicans; 8 µg/mL in the assay on Bacillus; 16 µg/mL in the assay with Pseudomonas aeruginosa; 32 µg/mL against Bacillus subtilis; 8 µg/mL in the assay on Staphylococcus aureus [1]. For the same compound, the MIC came to 32 µg/mL in the assay on Escherichia coli and 64 µg/mL against Staphylococcus aureus [2].

Turning to `Fc1ccc(Cn2cncn2)c(F)c1`, the MIC with Aspergillus fumigatus, against Candida albicans, against Bacillus, in the assay with Pseudomonas aeruginosa, in the assay with Bacillus subtilis and in the assay on Staphylococcus aureus [1] was above 256 µg/mL each time. Moreover, the MIC against Escherichia coli and with Staphylococcus aureus [2] was above 256 µg/mL in each case.

For the compound `CCCCCCCCCCCC[n+]1cnn(CC(O)(Cn2c[n+](CCCCCCCCCCCC)cn2)c2ccc(F)cc2F)c1.[Br-].[Br-]`, the MIC was above 256 µg/mL in the assay with Aspergillus fumigatus; 2 µg/mL in the assay on Candida albicans; 8 µg/mL against Bacillus; 8 µg/mL against Pseudomonas aeruginosa; above 256 µg/mL in the assay with Bacillus subtilis; 2 µg/mL with Staphylococcus aureus [1]. Also, the values for the minimum inhibitory concentration (MIC) in the assay on Escherichia coli and against Staphylococcus aureus [2] were 2 µg/mL and 32 µg/mL, respectively.

With `OC(Cn1c[n+](Cc2cccc(Cl)c2)cn1)(Cn1c[n+](Cc2cccc(Cl)c2)cn1)c1ccc(F)cc1F.[Cl-].[Cl-]`, the MIC against Aspergillus fumigatus was 256 µg/mL; against Candida albicans it was 4 µg/mL; with Bacillus, 128 µg/mL; against Pseudomonas aeruginosa, 64 µg/mL; in the assay with Bacillus subtilis it was 64 µg/mL; in the assay with Staphylococcus aureus [1] it was 4 µg/mL. The minimal inhibitory concentration (MIC) in the assay on Escherichia coli and against Staphylococcus aureus [2] was 32 µg/mL in each case.

Consider `Cc1cccc(C[n+]2cnn(CC(O)(Cn3c[n+](Cc4cccc(C)c4)cn3)c3ccc(F)cc3F)c2)c1.[Br-].[Br-]`, for which the minimum inhibitory concentration (MIC) was determined as 256 µg/mL in the assay with Aspergillus fumigatus; 64 µg/mL against Candida albicans; 256 µg/mL against Bacillus; 256 µg/mL against Pseudomonas aeruginosa; 256 µg/mL with Bacillus subtilis; 16 µg/mL in the assay with Staphylococcus aureus [1]. The minimum inhibitory concentration (MIC) against Escherichia coli stood at 128 µg/mL; in the assay with Staphylococcus aureus [2], 256 µg/mL.

With `O=C1c2cccc3c(Br)ccc(c23)C(=O)N1CCCBr`, the minimal inhibitory concentration (MIC) in the assay on Aspergillus fumigatus is 128 µg/mL (≈ 322 µM); in the assay with Candida albicans, above 256 µg/mL; in the assay with Bacillus it was above 256 µg/mL; with Pseudomonas aeruginosa, above 256 µg/mL; with Bacillus subtilis, above 256 µg/mL; in the assay with Staphylococcus aureus [1], 128 µg/mL (≈ 322 µM). In addition, the values for the MIC against Escherichia coli and against Staphylococcus aureus [2] were 256 µg/mL (≈ 645 µM) and above 256 µg/mL, respectively.
